NadD block: NadD (S. aureus) enzyme inhibition. 360,000 tested, 0.78% active. inhibition, % at 20 µM. purified NadD enzyme, colorimetric absorbance read-out. AID 602399; in the data active = inhibition above about 26%
core dimer inh: HCV core protein dimerization inhibition; inhibition, % at 5 µM; TR-FRET GST/Flag-core106 dimerization, 1536-well; 300,000 tested, 0.33% active;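 active = inhibition above the mean of all tested compounds plus 3 SD, set per screening campaign, cut at about 45% in these data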
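System: GST-tagged and Flag-tagged HCV core protein residues 1-106 / Input: core106 proteins, GST 13.5 nM and Flag 17 nM / Buffer or medium: KF-containing HEPES buffer, pH 7.45, DTT, CHAPS, BSA / Probe or stimulus: Eu-anti-GST and XL665-anti-Flag labelled anti-tag antibodies / Schedule: 4 h, 22.5 °C incubation / Technique: TR-FRET 671 and 617 nm emission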
ABHD5 PLIN5 PPI: blocks binding of human ABHD5 to perilipin-5 | Q00G26+Q8WTS1 | Split G. princeps luciferase complementation, luminescence, 4 h | inhibition, % at 4 µM | 360,000 tested, 0.78% active | AID 602281;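 active = inhibition above the mean inhibition across every tested compound plus 3 SD, cut at about 22% in these data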;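 also: 0% = DMSO only wells and the 100% control is not disclosed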
Target sequence (Q00G26 whole entry, looked up): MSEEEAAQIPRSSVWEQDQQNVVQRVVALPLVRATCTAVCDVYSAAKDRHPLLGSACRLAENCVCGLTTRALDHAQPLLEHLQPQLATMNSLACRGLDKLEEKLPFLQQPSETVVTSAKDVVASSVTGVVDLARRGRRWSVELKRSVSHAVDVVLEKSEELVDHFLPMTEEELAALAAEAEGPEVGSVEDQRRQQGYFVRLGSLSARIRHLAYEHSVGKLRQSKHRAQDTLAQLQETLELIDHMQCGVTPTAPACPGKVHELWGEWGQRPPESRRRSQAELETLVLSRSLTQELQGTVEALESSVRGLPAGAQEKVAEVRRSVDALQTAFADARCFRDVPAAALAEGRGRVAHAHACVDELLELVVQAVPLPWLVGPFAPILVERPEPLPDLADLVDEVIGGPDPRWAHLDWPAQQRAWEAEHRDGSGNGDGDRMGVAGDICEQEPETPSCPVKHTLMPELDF
Target sequence (Q8WTS1 whole entry, looked up): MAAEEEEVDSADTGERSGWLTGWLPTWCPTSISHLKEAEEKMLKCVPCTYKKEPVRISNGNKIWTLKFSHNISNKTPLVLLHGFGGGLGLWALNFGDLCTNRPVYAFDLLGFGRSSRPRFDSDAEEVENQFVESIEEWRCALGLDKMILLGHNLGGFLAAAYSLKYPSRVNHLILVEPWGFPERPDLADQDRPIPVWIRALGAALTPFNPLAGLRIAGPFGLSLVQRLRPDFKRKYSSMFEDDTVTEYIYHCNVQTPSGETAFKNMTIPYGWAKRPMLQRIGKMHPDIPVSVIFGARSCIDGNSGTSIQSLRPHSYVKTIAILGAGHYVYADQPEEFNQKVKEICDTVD
rCAG RNA binder: molecules binding r(CAG) RNA repeats; r(CAG) RNA repeat, TO-PRO-1 dye displacement fluorescence; inhibition, % at 3 µM; 370,000 tested, 1.3% active; AID 651821;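 active = inhibition above the plate cutoff, the mean of all test compounds on that plate plus 3 SD, cut at about 35% in these data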;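 also: 0% = DMSO alone and 100% = 100 µM mitoxantrone as full dye displacement; higher means more dye released from RNA so lower well fluorescence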
rCAG bind conf: r(CAG) RNA repeat binding, confirmation | TO-PRO-1 dye displacement fluorescence | 4,300 tested, 70% active | inhibition, % at 3 µM | shares compounds with rCAG RNA binder | AID 652065;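 active = inhibition above a per-plate cutoff, the mean inhibition of sample wells plus 3 SD, cut at about 35% in these data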;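 also: loss of TO-PRO-1 fluorescence as compound displaces dye from 1x1 AA loop RNA; 0% = DMSO only wells and 100% = 100 µM mitoxantrone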
dCAG dye counter: disrupts DNA CAG TO-PRO-1 complex, flagging rCAG hits; shares compounds with rCAG RNA binder; 4,300 tested, 94% active; d(CAG) DNA oligo TO-PRO-1 dye displacement, fluorescence; inhibition, % at 3 µM;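 active = inhibition above its plate's cutoff, the mean test-well inhibition plus 3 SD, cut at about 4.8% in these data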;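 also: 0% = DNA dye mix with DMSO and 100% = 100 µM mitoxantrone; hits displace the dye from DNA and so lower well fluorescence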
An asterisk follows results filed as active; x = no result shown. In the library only some 2.6% were active in any assay of this set; here they are far more common.

SMILES	NadD block	core dimer inh	ABHD5 PLIN5 PPI	rCAG RNA binder	rCAG bind conf	dCAG dye counter
CCc1nnc(NS(=O)(=O)c2ccc(NC(=S)NC(=O)c3ccc(OC)c(OC)c3)cc2)s1	7.5	8.5	-0.2	67.6*	68.2*	32.4*
COc1ccc(CNc2cccc3[nH]c(C(F)(F)F)nc23)cc1OC	-0.5	1.8	-1.9	43.7*	12.7	9.4*
CCCCc1ccc(S(=O)(=O)NC(=O)C2(C)CCN2C(=O)c2cccc(F)c2)cc1 (configuration not stated)	0.2	x	-4.7	36.6*	29.7	6.5*
CCOc1cc(/C=C(/NC(C)=O)C(=O)O)cc(Cl)c1OCc1ccc(Br)cc1	-5.4	8.3	-8.1	43.4*	32.8	6.7*
Cc1ccc(C)c(NC(=O)c2ccccc2NS(=O)(=O)c2cc([N+](=O)[O-])ccc2C)c1	4.4	23.4	-0.4	39.8*	76.9*	42.9*
CCc1nc2ccc(C(=O)N(C)CCCN(C)C)cn2c1N(C)CCCc1ccccc1	-2.2	x	5.5	-0.9	x	x
Cc1cccc(NC2=Nc3ccccc3N3C2=Nc2c(c(C)nn2-c2ccccc2)C3c2ccc(O)c(O)c2)c1 (configuration not stated)	61.7*	46.0*	-2.4	57.1*	48.5*	34.1*
CCCc1nc2ccc(C)cn2c1Cc1ccc(OC)cc1C	0.3	x	-2.8	4.8	x	x
Cc1ccc(/C=N/n2c(COc3ccccc3)n[nH]c2=S)s1	6.8	-3.9	-12.8	21.9	x	x
COc1ccc(CCNC(=O)C(=O)c2cn(CC(=O)N3CCCC3)c3ccccc23)cc1OC	2.9	x	-9.1	0.3	x	x
CCCCc1c(-c2ccccc2OC)ncn1Cc1ccc(F)c(F)c1	x	x	x	0.5	x	x
N#CC1=C2SCN(c3ccccc3)CN2C(=O)CC1c1c(Cl)cccc1Cl (configuration not stated)	16.7	11.5	-11.9	12.0	x	x
CCC(=O)Nc1sc2c(c1C(N)=O)CCC2	-3.5	-0.3	-0.9	1.7	x	x
CCOc1cccc(/C=C2\NC(=S)N(c3ccccc3)C2=O)c1O	-5.7	-17.5	1.2	38.4*	20.8	6.2*
Clc1cccc(Cc2c(-c3ccccc3)nc3ccc(Cl)cn23)c1	2.3	x	0.1	35.7*	19.2	5.5*
C#CCN1C(=O)[C@]2(OCCC=C[C@H]2C)c2ccccc21	x	x	x	1.6	x	x
CC(C)CNC(=O)COC(=O)c1c2c(nc3ccccc13)/C(=C\c1cccs1)CC2	11.6	x	-2.5	20.4	x	x
Cc1ccc(S(=O)(=O)NC(=O)COc2cc(C)ccc2C(C)C)cc1	0.1	3.3	-7.2	35.6*	18.3	2.9
CCCN(CCC)c1cc(=O)nc2ccccn12	x	x	x	1.2	x	x
Cc1c(C(=O)NNC(=O)c2csc(N3CCOCC3)n2)oc2ccccc12	6.7	x	-9.0	7.0	x	x
COc1cc2c(cc1NC(=O)c1ccccc1-c1ccccc1C(=O)O)-c1ccccc1C2	3.9	x	6.2	66.0*	59.6*	20.5*
O=C(CCC1CCCC1)NNC(=O)COc1ccc(Br)cc1	-2.5	x	-3.6	3.3	x	x
C[C@@H]1OCN(C)[C@H]2C[C@H]3c4[nH]c5cccc(-c6ccccc6)c5c4CCN3C[C@@H]12	x	x	x	4.5	x	x
COc1ccc(-c2cc(-c3ccc(O)cc3)nc(N)c2C#N)cc1	-4.5	7.1	-1.1	8.4	x	x
O=[N+]([O-])c1ccc(S(=O)(=O)Nc2nc(-c3ccccc3)cs2)cc1	-1.6	8.4	-2.6	66.2*	41.0*	11.1*
SMILES	NadD block	core dimer inh	ABHD5 PLIN5 PPI	rCAG RNA binder	rCAG bind conf	dCAG dye counter
Cc1ccc(C2C(/C=C3/SC(=S)NC3=O)=C(c3cccs3)Oc3ccccc32)cc1 (configuration not stated)	59.9*	31.9	6.0	80.0*	83.3*	51.0*
O=C(O)/C(=C\c1ccc2ccccc2c1)c1cccc2ccccc12	2.5	10.7	6.5	57.8*	52.3*	17.4*
O=C(Nc1ccc(S(=O)(=O)N2CCOCC2)cc1)c1cc(-c2cc(Cl)ccc2O)n[nH]1	18.2	7.4	8.4	45.9*	49.9*	21.0*
COc1ccc(Cc2nnc(NS(=O)(=O)c3ccc(Cl)cc3)s2)cc1OC	5.2	18.2	9.3	48.6*	53.1*	15.7*
O=C(c1cc(-c2ccccc2)on1)N(Cc1cccnc1)C(c1ccccn1)c1nc2ccccc2[nH]1 (configuration not stated)	2.3	x	10.0	10.6	x	x
CN(C1CCCCC1)S(=O)(=O)c1ccc2[nH]c(=O)oc2c1	-3.8	-0.8	-1.5	2.6	x	x
COc1cc(/C=C/c2ccc(O)cc2)cc(OC)c1	2.6	-3.3	-2.4	13.4	x	x
CC1(C(=O)NS(=O)(=O)c2ccc(Cl)s2)CCN1C(=O)Cc1ccc(-c2ccccc2)cc1 (configuration not stated)	2.9	x	4.4	73.9*	75.1*	37.6*
COc1ccc(CN2CCC[C@]3(N[C@H](c4ccccc4)[C@@H]4C(=O)N(Cc5ccccc5)C(=O)[C@@H]43)C2=O)cc1	1.4	x	-0.8	2.9	x	x
COC(=O)N[C@H]1CC=C[C@@H]1Cc1cccc(Oc2ccccc2)c1	x	x	x	1.5	x	x
N#CCc1nc(C(c2ccccc2)c2ccccc2)no1	11.2	7.9	7.6	39.6*	16.7	8.0*
CCCCC[C@H](C)N1C[C@@H](COCc2ccccc2)Oc2cc(N3CCC[C@@H]3COC)ccc2S1(=O)=O	-7.8	x	-7.6	4.3	x	x
CCCCOCCCNC(=O)C[C@H]1C[C@@]2(C(=O)OC)C(=C[C@H](C3CCCC3)O[C@@H]2C)N(CCc2ccc(OC)c(OC)c2)C1=O	x	x	x	-0.7	x	x
CC1(C(=O)NS(=O)(=O)c2ccc(Cl)cc2)CCN1C(=O)Cc1ccccc1 (configuration not stated)	0.7	x	-4.2	4.4	x	x
CC(=O)Oc1ccc(/C=C(\NC(=O)c2cccc(Br)c2)C(=O)Nc2ccc(C(=O)O)cc2)cc1	0.5	1.3	2.6	50.0*	27.0	6.4*
O=C(O)c1cc(NS(=O)(=O)c2ccc(N3CCOCC3)c([N+](=O)[O-])c2)cc(C(=O)O)c1	-2.4	2.6	1.4	2.1	x	x
O=C(c1ccccc1)c1nn(-c2cccc(Cl)c2)c2nc(-c3ccccc3)cc(=O)n12	0.7	6.4	-2.6	-0.6	x	x
CC1(C(=O)NS(=O)(=O)c2ccccc2Cl)CCN1C(=O)CCc1ccc(Cl)cc1Cl (configuration not stated)	-2.5	x	0.2	46.5*	36.1*	7.3*

Screens: PubChem, several laboratories
